Consider 25 compounds from PubChem BioAssay AID623881 (Johns Hopkins Ion Channel Center, 2012).

Each structure is given as a SMILES string. Several values for one entry are separate records, joined by “and”; a condition that tells them apart may be missing. Equal entries are not always repeated. Activity calls are given as the source filed them.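 How the source made its calls: active means peak Kir2.1 potassium channel inhibition over 30% at one or more doses, plus a fitted dose response curve; inactive means no inhibition at any dose, or no curve fitted.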

Inward rectifier potassium channel 2 (Mus musculus), sequence (P35561 whole entry, looked up): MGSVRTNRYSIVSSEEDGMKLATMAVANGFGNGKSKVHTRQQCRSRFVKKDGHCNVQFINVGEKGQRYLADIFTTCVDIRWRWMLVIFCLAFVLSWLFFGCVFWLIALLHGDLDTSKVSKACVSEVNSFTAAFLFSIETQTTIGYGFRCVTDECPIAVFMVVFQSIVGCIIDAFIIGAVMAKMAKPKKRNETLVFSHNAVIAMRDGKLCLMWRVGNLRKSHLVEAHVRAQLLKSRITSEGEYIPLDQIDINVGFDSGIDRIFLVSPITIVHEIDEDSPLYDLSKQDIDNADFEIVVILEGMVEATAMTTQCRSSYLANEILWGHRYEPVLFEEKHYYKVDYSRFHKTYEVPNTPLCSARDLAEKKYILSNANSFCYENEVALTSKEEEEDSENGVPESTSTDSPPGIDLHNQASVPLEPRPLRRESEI

The first test deals with Inward rectifier potassium channel 2 (Mus musculus) (UniProt P35561). Put plainly: Kir2.1 channel inhibition, specificity check, SAR follow-up, selectivity assay for KCNK9 inhibitor project, cell-based, FluxOR thallium flux, CRC round 4 (AID 623881). The note with it: Kir2.1-expressing cells, FluxOR thallium flux fluorescence. Put shortly:
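Material: Kir2.1-expressing HEK293 cells; probe or stimulus: Tl+/K+ stimulus (5x stock K2SO4 plus Tl2SO4); timing: 90 min dye load, 20 min compound, room temperature; measured by: kinetic FluxOR thallium-dye fluorescence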
As for `COc1cccc(CCSc2nnc(-c3ccco3)n2C(C)C2CC3CCC2C3)c1` (stereo not given), the IC50 is 9.06 µM.
In the case of `COc1ccc(CSc2nnc(-c3ccco3)n2C(C)C2CC3CCC2C3)cc1OC` (stereo not given), the IC50 is 18.4 µM.
Consider `CC(C1CC2CCC1C2)n1c(SCCc2cccc(O)c2)nnc1-c1ccco1` (stereo not given), for which the half-inhibitory concentration (IC50) was 11.5 µM.
On the same count and under the same terms, next, `CC(C1CC2CCC1C2)n1c(SCCc2ccccn2)nnc1-c1ccco1` (stereo not given): 15.4 µM.
`CC(C1C[C@H]2CCC1C2)n1c(-c2ccsc2)n[nH]c1=S` (stereo not given in full): the IC50 is 23.1 µM.
On the same count and under the same terms, to `C[C@@H]([C@@H]1CC2CC[C@H]1C2)n1c(-c2ccsc2)n[nH]c1=S` belongs 23.5 µM and 25 µM.

The same test, now with this note: Kir2.1-expressing cells, FluxOR thallium flux fluorescence; at 30 µM (top of the series).
Regarding `COc1ccc(C(=O)CCSc2nnc(-c3ccco3)n2C(C)C2CC3CCC2C3)cc1OC` (stereo not given), the “thallium flux ratio, lower = inhibition” value was “inactive”.
Turning to `CC(C1CC2CCC1C2)n1c(N)nnc1-c1ccco1` (stereo not given), the “thallium flux ratio, lower = inhibition” value is “inactive”.
The same measure, in the same setting: next, `COc1cccc(-c2n[nH]c(=S)n2[C@H](C)[C@@H]2CC3CC[C@H]2C3)c1`: “inactive”; `CCCC(=O)C1CCN(c2ncnc3c2CN(C(=O)c2ccc(-c4ccccc4)cc2)CC3)CC1`: “inactive”; `C[C@@H]([C@@H]1CC2CC[C@H]1C2)n1c(-c2ccco2)n[nH]c1=S`: “inactive”.
Still for that read-out and setting: to `COc1cccc(-c2n[nH]c(=S)n2[C@H](C)C2CCCCC2)c1` belongs “inactive”.
Take `CC(C1CC2CCC1C2)n1c(SCCN2CCOCC2)nnc1-c1ccco1` (stereo not given): the “thallium flux ratio, lower = inhibition” value is “inactive”.
Still for that read-out and setting: next, `C[C@H]([C@@H]1CC2CC[C@H]1C2)n1c(-c2ccccc2F)n[nH]c1=S`: “inactive”.
Same read-out and setting: to `C[C@H](C1CCCCC1)n1c(-c2ccsc2)n[nH]c1=S` belongs “inactive”; to `COc1ccc(CC(=O)NCc2ccccc2-c2ccccc2C(=O)NCc2ccc(F)cc2F)cc1`, “inactive”; to `CC(C1CC2CCC1C2)n1c(-c2ccco2)nn(CCc2ccncc2)c1=S` (stereo not given), “inactive”.
Still for that read-out and setting: next, `CC(C1CCN(C)CC1)n1c(-c2ccco2)n[nH]c1=S` (stereo not given): “inactive”; `COc1cccc(-c2nnc(SSc3nnc(-c4cccc(OC)c4)n3C(C)C3CC4CCC3C4)n2C(C)C2CC3CCC2C3)c1` (stereo not given): “inactive”.
Take `C[C@H]([C@@H]1CC2CC[C@H]1C2)n1c(-c2ccco2)n[nH]c1=S`: the “thallium flux ratio, lower = inhibition” value is “inactive”.
The same measure, in the same setting: next, `C[C@H]([C@@H]1CC2CC[C@H]1C2)n1c(-c2ccsc2)n[nH]c1=S`: “inactive”; `C[C@H](C1CCCCC1)n1c(-c2ccccc2F)n[nH]c1=S`: “inactive”.
Same read-out and setting: to `COc1ccc(NC(=O)CSc2nnc(-c3ccco3)n2C(C)C2CC3CCC2C3)cc1OC` (stereo not given) belongs “inactive”; to `CC([C@@H]1CC2CC[C@H]1C2)n1c(-c2ccsc2)n[nH]c1=S` (stereo not given in full), “inactive”; to `CC(C1CC2CCC1C2)n1c(SCC(=O)N2CCN(C)CC2)nnc1-c1ccco1` (stereo not given), “inactive”.
